ChEMBL document CHEMBL1145281, “Potent bombesin-like peptides for GRP-receptor targeting of tumors with 99mTc: a preclinical study” (J Med Chem, 2005)

Assays:
[1] = target: T1, Gastrin-releasing peptide receptor (Homo sapiens, UniProt P30550); assay: Displacement of [125 I-Tyr4]BB from human gastrin releasing peptide receptor expressed in PC-3 cell membranes
[2] = tested on: PC-3; assay: Equilibrium constant of compound for binding to the active sites in human PC-3 cell membranes; type: functional
Summary of the method: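 Saturation binding of 99mTc/99gTc-labelled peptides in PC-3 membrane homogenates (50 μg protein), 0.06–12 nM total peptide, two triplicate sets for total and nonspecific binding. HEPES pH 7.6 buffer with 1% BSA, 5.5 mM MgCl2, 35 μM bacitracin. 1 h at 37 °C. Nonspecific binding defined with [Tyr4]BB. Kd from Scatchard analysis.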

[3] = target: T1, Gastrin-releasing peptide receptor; assay: Inhibition of gastrin releasing peptide receptor expressed in human prostate cancer cells; type: cell-based, Cancer cell lines
[4] = target: T2, Bombesin receptor subtype-3 (Homo sapiens, UniProt P32247); assay: Inhibition of bombesin subtype 3 receptor expressed in human lung carcinoids
T2 sequence (P32247 whole entry): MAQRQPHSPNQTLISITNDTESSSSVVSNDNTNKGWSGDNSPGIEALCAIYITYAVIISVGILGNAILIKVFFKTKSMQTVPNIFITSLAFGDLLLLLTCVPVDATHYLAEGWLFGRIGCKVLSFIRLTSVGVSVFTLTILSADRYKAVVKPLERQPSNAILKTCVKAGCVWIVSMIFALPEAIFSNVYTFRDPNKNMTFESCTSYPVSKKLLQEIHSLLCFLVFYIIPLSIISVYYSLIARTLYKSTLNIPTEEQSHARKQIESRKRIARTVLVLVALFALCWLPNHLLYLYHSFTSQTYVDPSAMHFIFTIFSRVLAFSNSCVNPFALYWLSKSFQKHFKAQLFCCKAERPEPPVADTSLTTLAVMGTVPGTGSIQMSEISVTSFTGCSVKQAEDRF

T1 sequence (P30550 whole entry): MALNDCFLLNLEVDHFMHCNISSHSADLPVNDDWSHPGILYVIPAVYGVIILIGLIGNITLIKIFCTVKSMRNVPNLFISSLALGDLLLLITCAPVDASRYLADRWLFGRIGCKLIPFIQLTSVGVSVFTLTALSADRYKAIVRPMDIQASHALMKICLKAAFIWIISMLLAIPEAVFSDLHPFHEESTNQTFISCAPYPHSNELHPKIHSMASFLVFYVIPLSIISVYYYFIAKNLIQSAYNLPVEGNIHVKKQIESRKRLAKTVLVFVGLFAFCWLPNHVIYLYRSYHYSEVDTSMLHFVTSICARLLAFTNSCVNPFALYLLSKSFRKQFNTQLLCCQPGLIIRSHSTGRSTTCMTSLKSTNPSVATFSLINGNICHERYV

IC50 [1] [nM] | IC50 [3] [nM] | Structure (SMILES) | Kd [2] [nM] | IC50 [4] [nM]
0.6 | 1.3 | CCCC[C@H](NC(=O)[C@H](CC(C)C)NC(=O)[C@H](Cc1c[nH]cn1)NC(=O)CNC(=O)[C@@H](NC(=O)[C@H](C)NC(=O)[C@H](Cc1c[nH]c2ccccc12)NC(=O)[C@H](CCC(N)=O)NC(=O)COCC(=O)Nc1ccc(CC(CNCCN)CNCCN)cc1)C(C)C)C(N)=O | 0.14 | > 100
0.08 | 0.65 | CSCC[C@H](NC(=O)[C@H](CC(C)C)NC(=O)[C@H](Cc1c[nH]cn1)NC(=O)CNC(=O)[C@@H](NC(=O)[C@H](C)NC(=O)[C@H](Cc1c[nH]c2ccccc12)NC(=O)[C@H](CCC(N)=O)NC(=O)COCC(=O)Nc1ccc(CC(CNCCN)CNCCN)cc1)C(C)C)C(N)=O | 0.07 | 37
0.15 | 1.94 | CCCC[C@H](NC(=O)[C@H](CC(C)C)NC(=O)[C@H](Cc1c[nH]cn1)NC(=O)CNC(=O)[C@@H](NC(=O)[C@H](C)NC(=O)[C@H](Cc1c[nH]c2ccccc12)NC(=O)[C@H](CCC(N)=O)NC(=O)[C@H](CC(N)=O)NC(=O)CNC(=O)[C@H](Cc1ccc(O)cc1)NC(=O)[C@H](CCCN=C(N)N)NC(=O)[C@H](CCC(N)=O)NC(=O)[C@@H]1CCCN1C(=O)C(CNCCN)CNCCN)C(C)C)C(N)=O | – | > 100
